Experimental data reported in PubChem BioAssay AID463210 (The Scripps Research Institute Molecular Screening Center, 2010).
In all, about 330,000 compounds went through this assay and about 300 (0.091%) were called active. This is one part of a sample in which actives are shown more often than they occur. Values without a mark were called inactive.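 How the source made its calls: active means percent activation above the screen-wide mean plus 3 SD (cut at about 25% in these data); inactive means the rest.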

The compounds below were run against Caspase-7 (Homo sapiens) (UniProt P55210) (assay: activation of procaspase-7 enzyme – biochemical, absorbance, HTS, human, counter-screen for procaspase-3 activator project, primary screen (AID 463210)). Details: recombinant procaspase-7, Ac-DEVD-pNA absorbance 405 nm; at 8.5 µM; active compounds read high; D23A/D198A/D206A triple mutant, cannot self-cleave; scale: DMSO 0, 5 µM enzyme 100.
In short: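 Assay system: Uncleavable procaspase-7 mutant enzyme | Input: 2 µM procaspase-7 mutant as dispensed | Timing: 1 h compound preincubation, 2 h substrate cleavage, 25 °C | Repeats: One well per compound | Control set: DMSO wells as 0%, DMSO with 5 µM added PC-7 as 100% | Technique: Epi-absorbance of released pNA at 405 nm, two timepoints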

Sequence of Caspase-7 (Homo sapiens) (P55210 whole entry D23A/D198A/D206A): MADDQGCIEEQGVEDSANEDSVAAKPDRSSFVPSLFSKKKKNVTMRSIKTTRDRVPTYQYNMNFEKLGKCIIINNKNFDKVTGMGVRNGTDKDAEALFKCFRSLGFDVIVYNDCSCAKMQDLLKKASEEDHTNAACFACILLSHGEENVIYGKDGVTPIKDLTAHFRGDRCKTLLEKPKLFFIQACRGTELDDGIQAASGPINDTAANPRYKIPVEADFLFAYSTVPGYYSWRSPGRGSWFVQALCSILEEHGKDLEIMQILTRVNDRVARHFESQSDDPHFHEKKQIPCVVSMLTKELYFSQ

SMILES	activation
O=C(C[n+]1cc(-c2ccc(Cl)c(Cl)c2)n2c1CCC2)c1cccs1	5.63%
CCOC(=O)C1(CCOc2ccccc2)CCN(Cc2cc(OC)cc(OC)c2)CC1	-7.5%
O=C(NCCS(=O)(=O)N1CCN(c2ccccc2F)CC1)c1ccc(Br)o1	10.8%
O=C(CCn1nnc2ccccc2c1=O)N[C@@H](Cc1c[nH]c2ccccc12)C(=O)O	9.07%
COc1ccccc1N1CCN(C(=O)c2ccc(NC3=NC4CS(=O)(=O)CC4S3)cc2)CC1 (stereo unspecified)	5.2%
C/C(=N/NC(=O)CSc1ccccn1)c1ccc([N+](=O)[O-])cc1	1.61%
CCOC(=O)N1CCN(Cc2nnc(-c3ccccc3Cl)o2)CC1	-1.71%
Cn1cnnc1SCc1nnc(-c2ccccc2Br)o1	2.67%
CN(CC(=O)Nc1ccccc1Cl)C(=O)c1ccccc1SCC(=O)N1CCCC1	5.38%
Cc1cc(C)c(S(=O)(=O)NCC2CCC(C(=O)NCc3ccc4c(c3)OCO4)CC2)c(C)c1 (stereo unspecified)	10.5%
Cc1ccc(S(=O)(=O)NCC(=O)N(CC(=O)NCC2CCCO2)c2cccc(F)c2)cc1 (stereo unspecified)	-1.1%
NC(=O)C1CCN(Cc2nc3c(Br)cc(Br)cc3c(=O)[nH]2)CC1	-6.52%
O=C(NCCN1CCOC1=O)C1CCC(=O)N(CCc2ccc(Cl)cc2)C1 (stereo unspecified)	-3.88%
CC(C)C(=O)N1CCN(c2nc(-c3ccccc3)c3c(c2C#N)CC(C)(C)OC3)CC1	12.1%
COc1ccc2c(c1)C(NS(=O)(=O)OCC(Cl)(Cl)Cl)CCC2 (stereo unspecified)	-4.56%
Cc1c(C(=O)N(Cc2ccccc2)Cc2cccnc2)cnn1-c1ccc(F)cc1	3.32%
CC(=O)N1c2ccc(S(=O)(=O)N3CCCC(C(=O)NCc4ccc(Cl)cc4)C3)cc2CC1C (stereo unspecified)	1.56%
N#Cc1ccccc1CN1C(=O)S/C(=C/c2cccn2-c2cccc(C(=O)O)c2)C1=O	-18.8%

SMILES	activation
Cc1ccc(Cc2cncc(O)c2)cc1S(=O)(=O)O	10.6%
CCC(CC)NC(=O)CSc1nnc(-c2c[nH]c3ccccc23)o1	-2.98%
O=C1CN(C(=O)c2cc(F)cc(F)c2)c2ccccc2N1	2.59%
CCN(C(=O)COC(=O)c1ccc(COc2ccc3c(C)cc(=O)oc3c2)cc1)C1CCS(=O)(=O)C1 (stereo unspecified)	11%
Cc1ccccc1NC(=O)CSC1=NCCN1	9.38%
O=C1OCCN1C(=O)[C@H]1[C@H](c2ccccc2)C(c2ccc(F)cc2)=NN1c1ccccc1	-10.3%
Nc1cccc2c1C(=O)N(Cc1nnc(-c3ccccc3Br)o1)C2=O	64.5% (active)
CC(C)C[C@@H](COc1ccccc1)N1CCN(CC(C)C)CCC1=O	-4.75%
CSCCC(NS(=O)(=O)c1ccc(C)cc1)C(=O)NCCc1c[nH]c2ccccc12 (stereo unspecified)	-0.01%
CON(C)S(=O)(=O)c1ccc2c(c1)NC(=O)C1CCCN21 (stereo unspecified)	-0.92%
COc1ccc(S(=O)(=O)NCCOc2ccccc2)cc1F	-0.02%
CCCSc1ncccc1C(=O)O	5.5%
C=CCN(c1ccccc1C(=O)NCC(=O)OCC)S(=O)(=O)c1ccc(C)cc1	4.75%
O=C(NCCCO)/C(=C\C=C\c1ccccc1)NC(=O)c1ccccc1Cl	0.01%
O=C(COc1ccccc1Cl)N1N=C(c2cccs2)CC1c1ccco1 (stereo unspecified)	-20%
COc1cc(N=Cc2c(O)c3ccccc3oc2=O)c(OC)cc1Cl	14.3%
CC(C)CN(CC(C)C)C(=O)CN1c2cccc3cccc(c23)S1(=O)=O	4.17%
O=c1cc(CN2CCN(S(=O)(=O)/C=C/c3ccccc3)CC2)c2ccc(O)cc2o1	17.5%
